Test results from paper PMC4120251 (Journal of Alzheimer's disease : JAD, 2013).
Read-outs that look alike come from different tables or passages of the source.

How the values were obtained:
[1] = Plasma total cholesterol in APP/PS1ΔE9 mice; format: in vivo, mouse; conditions: peptide group before treatment, mean ± SEM, n = 8
In short: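 Plasma total cholesterol was determined colorimetrically with Infinity cholesterol reagent at baseline and after 6 weeks of treatment. Mice were 4-month-old male transgenics.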

[2] = format: in vivo, mouse; conditions: ApoE null mice
[3] = test system: Iba-1 activated microglia; assay: Activated microglia by Iba-1 immunostaining; format: in vivo; conditions: APP/PS1ΔE9 mice, 50 μg/mouse RO 3 times a week for 6 weeks, n = 8
In short: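 Right hemisphere fixed in buffered formaldehyde after saline perfusion under ketamine/xylazine. Free-floating 30 μm sections were stained with rabbit polyclonal anti-Iba-1 (1:250) and a Vectastain rabbit IgG kit. Four coronal sections per brain were imaged and converted to grayscale. Iba-1-positive area was measured over cortex and hippocampus and expressed as burden (% stained surface of total area). Mice were 4-month-old males.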

[4] = test system: IL-6; assay: IL-6 ELISA in TBS soluble brain homogenate; format: in vivo; conditions: APP/PS1ΔE9 mice, 50 μg/mouse RO 3 times a week for 6 weeks, p < 0.05
In short: (§1)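 Saline-perfused cortex and hippocampus were homogenized in 15 volumes of ice-cold TBS (pH 7.4) with protease inhibitors. Homogenate was spun at 20,000g for 20 min at 4°C, and the supernatant (TBS-soluble fraction) was assayed with a commercial sandwich ELISA following the kit protocol. Values were normalized to total protein (BCA). Mice were 4-month-old males; controls received an equal volume of saline.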

[5] = test system: TNF-α; assay: TNF-α ELISA in TBS soluble brain homogenate; format: in vivo; conditions: APP/PS1ΔE9 mice, 50 μg/mouse RO 3 times a week for 6 weeks, p < 0.05
In short: as §1

[6] = Tissue bioavailability: 14C-labeled peptide in brain; format: in vivo, mouse; conditions: 14C-labeled peptide via tail vein, brain at 6 h
[7] = test system: U251 astrocytes; assay: Cell viability, MTT assay; format: cell-based, human; conditions: U251 cells, 0 to 10 μg/ml, 24 h, n = 4
In short: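 U251-MG astroglioma cells were grown in DMEM/Ham's F-12 with 10 mM HEPES, 2 mM L-glutamine, penicillin/streptomycin and 10% FBS. Cells were exposed to test compound for 24 h, and viability was read by MTT reduction using a TOX-1 kit.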

[8] = test system: U251 astrocytes; assay: Secretion of ApoE, human ApoE ELISA of media; format: cell-based; conditions: no ox-PAPC or oAβ42, ApoE in media by ELISA, n = 6
[9] = in vivo; cited from earlier work

## Ac-LRKLRKRLLRDWLKAFYDKVAEKLKEAF-NH2 [Ac-hE18A-NH2]
[1]
  plasma cholesterol at baseline: 165.3 ± 10.3 mg/dL
[2]; retro-orbital (RO), 5 min
  change in plasma cholesterol levels compared to baseline: 52 ± 3%
[2]; retro-orbital (RO), 5 h
  change in plasma cholesterol levels compared to baseline: 17.2 ± 2%
[2]; tail vein, 5 min
  change in plasma cholesterol levels compared to baseline: 52 ± 4%
[2]; tail vein, 5 h
  change in plasma cholesterol levels compared to baseline: 14 ± 1%
[3]
  reduction in the amount of activated microglia (Iba-1 staining): 13%
[3]; p < 0.05
  number of Iba-1 immunopositive activated microglia versus saline: significantly reduced
[4]
  IL-6 level in TBS soluble fraction of brain homogenate versus control: decreased significantly
[5]
  TNF-α level in TBS soluble fraction of brain homogenate versus control: decreased significantly
[6]
  peptide crossing BBB, fraction of the injected dose: 0.13 % of the injected dose
[7]
  toxicity (cell viability) compared to control: no toxicity
[8]
  enhancement of ApoE secretion by peptide by itself: about 25%
[9]
  half-life in plasma, rapid phase: 1.6 min
  half-life in plasma, slow phase: 96.6 min
